Laboratory results reported in ChEMBL document CHEMBL5230171, “Expanding the structure-activity relationships of alkynyl diphenylurea scaffold as promising antibacterial agents” (RSC Med Chem, 2023).
In brackets after ≈: the same amount, converted by molar mass. Activity calls are given as the source filed them. The rule behind the calls is not given here.

How the values were obtained:
Staphylococcus aureus [1] = experiment: Antibacterial activity against vancomycin resistant Staphylococcus aureus 9 assessed as inhibition of bacterial growth at 0.5 ug/ml incubated for 18 to 20 hrs by CLSI protocol based broth microdilution method; type: functional, organism-based; settings: dose 0.5 µg/ml, time 18-20 hrs
Staphylococcus aureus [2] = experiment: Antibacterial activity against methicillin resistant Staphylococcus aureus 384 assessed as inhibition of bacterial growth at 0.5 ug/ml incubated for 18 to 20 hrs by CLSI protocol based broth microdilution method; type: functional, organism-based; settings: dose 0.5 µg/ml, time 18-20 hrs
Staphylococcus aureus [3] = experiment: Post antibiotic effect against methicillin resistant Staphylococcus aureus NRS384 USA300 assessed as time required for 1 log10 increase in CFU at 5 times of MIC incubated for 2 hrs followed by replacement with drug free medium and measured after 18-24 hrs; type: functional
In short: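 MRSA USA300 at ~10^6 CFU mL−1 was exposed for 2 h to 5× MIC of test agent, with vancomycin or DMSO as controls. Drug was removed by 1:1000 dilution in fresh TSB. Cultures were incubated at 37 °C with 180 rpm shaking and sampled hourly for 8 h, with viable counts on MSA read after 18–24 h. PAE = T − C, where T and C are the times for a 1 log10 rise in the test and control cultures.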

Staphylococcus aureus [4] = experiment: Antibacterial activity against methicillin resistant Staphylococcus aureus 119 assessed as inhibition of bacterial growth at 0.5 ug/ml incubated for 18 to 20 hrs by CLSI protocol based broth microdilution method; type: functional, organism-based; settings: dose 0.5 µg/ml, time 18-20 hrs
Staphylococcus aureus [5] = experiment: Antibacterial activity against vancomycin resistant Staphylococcus aureus 10 assessed as inhibition of bacterial growth at 0.5 ug/ml incubated for 18 to 20 hrs by CLSI protocol based broth microdilution method; type: functional, organism-based; settings: dose 0.5 µg/ml, time 18-20 hrs
Staphylococcus aureus [6] = experiment: Antibacterial activity against methicillin sensitive Staphylococcus aureus 6538 assessed as inhibition of bacterial growth at 0.5 ug/ml incubated for 18 to 20 hrs by CLSI protocol based broth microdilution method; type: functional, organism-based; settings: dose 0.5 µg/ml, time 18-20 hrs
In short: (§1)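 Staphylococcal and E. coli strains were diluted from a 0.5 McFarland suspension in cation-adjusted Mueller Hinton broth to ~5 × 10^5 CFU mL−1. They were incubated with serial dilutions of test agent in broth microdilution, and the MIC was recorded.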

Staphylococcus aureus [7] = experiment: Antibacterial activity against methicillin resistant Staphylococcus aureus 386 assessed as inhibition of bacterial growth at 0.5 ug/ml incubated for 18 to 20 hrs by CLSI protocol based broth microdilution method; type: functional, organism-based; settings: dose 0.5 µg/ml, time 18-20 hrs
Staphylococcus aureus [8] = experiment: Antibacterial activity against methicillin resistant Staphylococcus aureus 123 assessed as inhibition of bacterial growth at 0.5 ug/ml incubated for 18 to 20 hrs by CLSI protocol based broth microdilution method; type: functional, organism-based; settings: dose 0.5 µg/ml, time 18-20 hrs
Staphylococcus aureus [9] = experiment: Antibacterial activity against vancomycin resistant Staphylococcus aureus 12 assessed as inhibition of bacterial growth at 0.5 ug/ml incubated for 18 to 20 hrs by CLSI protocol based broth microdilution method; type: functional, organism-based; settings: dose 0.5 µg/ml, time 18-20 hrs
Staphylococcus aureus [10] = experiment: Antibacterial activity against methicillin sensitive Staphylococcus aureus 107 assessed as inhibition of bacterial growth at 0.5 ug/ml incubated for 18 to 20 hrs by CLSI protocol based broth microdilution method; type: functional, organism-based; settings: dose 0.5 µg/ml, time 18-20 hrs; in short: as §1
Staphylococcus aureus [11] = experiment: Antibacterial activity against methicillin resistant Staphylococcus aureus 385 assessed as inhibition of bacterial growth at 0.5 ug/ml incubated for 18 to 20 hrs by CLSI protocol based broth microdilution method; type: functional, organism-based; settings: dose 0.5 µg/ml, time 18-20 hrs
Enterococcus faecium = experiment: Antibacterial activity against Enterococcus faecium 700221 assessed as inhibition of bacterial growth incubated for 18 to 20 hrs by CLSI protocol based broth microdilution method; type: functional; settings: time 18-20 hrs
In short: (§2)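 Enterococci and L. monocytogenes were diluted from a 0.5 McFarland suspension in TSB. They were incubated with serial dilutions of test agent in broth microdilution, and the MIC was recorded.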

Staphylococcus aureus [12] = experiment: Antibacterial activity against methicillin resistant Staphylococcus aureus 123 assessed as inhibition of bacterial growth incubated for 18 to 20 hrs by CLSI protocol based broth microdilution method; type: functional; settings: time 18-20 hrs
In short: (§3)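 Broth microdilution against staphylococcal clinical isolates. Each strain was prepared as a 0.5 McFarland suspension and diluted in cation-adjusted Mueller Hinton broth to ~5 × 10^5 CFU mL−1. Serial dilutions of test agents in DMSO stock were incubated with the bacteria, and the MIC was recorded.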

Staphylococcus aureus [13] = experiment: Antibacterial activity against methicillin resistant Staphylococcus aureus 119 assessed as inhibition of bacterial growth incubated for 18 to 20 hrs by CLSI protocol based broth microdilution method; type: functional; settings: time 18-20 hrs; in short: as §3
Staphylococcus aureus [14] = experiment: Antibacterial activity against methicillin sensitive Staphylococcus aureus 107 assessed as inhibition of bacterial growth incubated for 18 to 20 hrs by CLSI protocol based broth microdilution method; type: functional; settings: time 18-20 hrs; in short: as §3
Vero = experiment: Cytotoxicity against African green monkey Vero cells assessed as reduction in cell viability at 64 ug/ml incubated for 24 hrs by MTS assay; type: toxicity, cell-based; settings: chlorocebus sabaeus, dose 64 µg/ml
In short: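 Vero or HaCaT cells were exposed to 32, 64 and 128 μg mL−1 compound in triplicate for 24 h at 37 °C, 5% CO2, with a DMSO control. MTS was then added for 4 h and OD490 read. Analysis used two-way ANOVA with Dunnett's post hoc test (p < 0.05).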

Streptococcus pyogenes [15] = experiment: Antibacterial activity against Streptococcus pyogenes MGAS 9882 assessed as inhibition of bacterial growth incubated for 18 to 20 hrs by CLSI protocol based broth microdilution method; type: functional; settings: time 18-20 hrs
In short: (§4)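 Streptococci were diluted from a 0.5 McFarland suspension in cation-adjusted Mueller Hinton broth with 5% lysed horse blood. They were incubated with serial dilutions of test agent in broth microdilution, and the MIC was recorded.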

Streptococcus pneumoniae [16] = experiment: Antibacterial activity against Streptococcus pneumoniae 51916 assessed as inhibition of bacterial growth incubated for 18 to 20 hrs by CLSI protocol based broth microdilution method; type: functional; settings: time 18-20 hrs; in short: as §4
[17] = system: Staphylococcus epidermidis; experiment: Antibacterial activity against Staphylococcus epidermidis 101 assessed as inhibition of bacterial growth incubated for 18 to 20 hrs by CLSI protocol based broth microdilution method; type: functional; settings: time 18-20 hrs; in short: as §1
Staphylococcus aureus [18] = experiment: Antibacterial activity against vancomycin resistant Staphylococcus aureus 12 assessed as inhibition of bacterial growth incubated for 18 to 20 hrs by CLSI protocol based broth microdilution method; type: functional; settings: time 18-20 hrs; in short: as §3
Streptococcus pyogenes [19] = experiment: Antibacterial activity against Streptococcus pyogenes MGAS 1882 assessed as inhibition of bacterial growth incubated for 18 to 20 hrs by CLSI protocol based broth microdilution method; type: functional; settings: time 18-20 hrs; in short: as §4
Staphylococcus aureus [20] = experiment: Antibacterial activity against methicillin sensitive Staphylococcus aureus 6538 assessed as inhibition of bacterial growth incubated for 18 to 20 hrs by CLSI protocol based broth microdilution method; type: functional; settings: time 18-20 hrs; in short: as §3
Staphylococcus aureus [21] = experiment: Antibacterial activity against methicillin resistant Staphylococcus aureus 384 assessed as inhibition of bacterial growth incubated for 18 to 20 hrs by CLSI protocol based broth microdilution method; type: functional; settings: time 18-20 hrs; in short: as §3
Staphylococcus aureus [22] = experiment: Antibacterial activity against vancomycin resistant Staphylococcus aureus 9 assessed as inhibition of bacterial growth incubated for 18 to 20 hrs by CLSI protocol based broth microdilution method; type: functional; settings: time 18-20 hrs; in short: as §3
Staphylococcus aureus [23] = experiment: Antibacterial activity against methicillin resistant Staphylococcus aureus 385 assessed as inhibition of bacterial growth incubated for 18 to 20 hrs by CLSI protocol based broth microdilution method; type: functional; settings: time 18-20 hrs; in short: as §3
Enterococcus faecalis = experiment: Antibacterial activity against Enterococcus faecalis 51299 assessed as inhibition of bacterial growth incubated for 18 to 20 hrs by CLSI protocol based broth microdilution method; type: functional; settings: time 18-20 hrs; in short: as §2
Staphylococcus aureus [24] = experiment: Antibacterial activity against vancomycin resistant Staphylococcus aureus 10 assessed as inhibition of bacterial growth incubated for 18 to 20 hrs by CLSI protocol based broth microdilution method; type: functional; settings: time 18-20 hrs; in short: as §3
Listeria monocytogenes = experiment: Antibacterial activity against Listeria monocytogenes 19111 assessed as inhibition of bacterial growth incubated for 18 to 20 hrs by CLSI protocol based broth microdilution method; type: functional; settings: time 18-20 hrs; in short: as §2
Streptococcus pneumoniae [25] = experiment: Antibacterial activity against Streptococcus pneumoniae 700677 assessed as inhibition of bacterial growth incubated for 18 to 20 hrs by CLSI protocol based broth microdilution method; type: functional; settings: time 18-20 hrs; in short: as §4
Streptococcus mutans = experiment: Antibacterial activity against Streptococcus mutans 25175 assessed as inhibition of bacterial growth incubated for 18 to 20 hrs by CLSI protocol based broth microdilution method; type: functional; settings: time 18-20 hrs; in short: as §4
Staphylococcus aureus [26] = experiment: Antibacterial activity against methicillin resistant Staphylococcus aureus 386 assessed as inhibition of bacterial growth incubated for 18 to 20 hrs by CLSI protocol based broth microdilution method; type: functional; settings: time 18-20 hrs; in short: as §3
Staphylococcus aureus [27] = experiment: Antibacterial activity against methicillin resistant Staphylococcus aureus NRS384 USA300 assessed as inhibition of bacterial growth incubated for 18 to 20 hrs by CLSI protocol based broth microdilution method; type: functional; settings: time 18-20 hrs; in short: as §3
Clostridioides difficile = experiment: Antibacterial activity against Clostridioides difficile ATCC BAA 1870 assessed as inhibition of bacterial growth incubated for 18 to 20 hrs by CLSI protocol based broth microdilution method; type: functional; settings: time 18-20 hrs
In short: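 C. difficile was diluted from a 0.5 McFarland suspension in BHI supplemented with hemin and vitamin K. It was incubated with serial dilutions of test agent in broth microdilution, and the MIC was recorded.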

Escherichia coli = experiment: Antibacterial activity against Escherichia coli JW55031 assessed as inhibition of bacterial growth incubated for 18 to 20 hrs by CLSI protocol based broth microdilution method; type: functional; settings: time 18-20 hrs; in short: as §1

Compound: CN[C@H](CC(C)C)C(=O)N[C@H]1C(=O)N[C@@H](CC(N)=O)C(=O)N[C@H]2C(=O)N[C@H]3C(=O)N[C@H](C(=O)N[C@H](C(=O)O)c4cc(O)cc(O)c4-c4cc3ccc4O)[C@H](O)c3ccc(c(Cl)c3)Oc3cc2cc(c3O[C@@H]2O[C@H](CO)[C@@H](O)[C@H](O)[C@H]2O[C@H]2C[C@](C)(N)[C@H](O)[C@H](C)O2)Oc2ccc(cc2Cl)[C@H]1O [VANCOMYCIN]
- Activity (Staphylococcus aureus [1]): Active
- Activity (Staphylococcus aureus [2]): Active
- Time (Staphylococcus aureus [3]): 4 h
- Activity (Staphylococcus aureus [4]): Active
- Activity (Staphylococcus aureus [5]): Active
- Activity (Staphylococcus aureus [6]): Active
- Activity (Staphylococcus aureus [7]): Active
- Activity (Staphylococcus aureus [8]): Active
- Activity (Staphylococcus aureus [9]): Active
- Activity (Staphylococcus aureus [10]): Active
- Activity (Staphylococcus aureus [11]): Active

Compound: CCCCC#Cc1ccc(NC(=O)Nc2ccc(/C(C)=N/NC(=N)N)cc2)cc1
- Activity (Staphylococcus aureus [1]): Active
- Activity (Staphylococcus aureus [2]): Active
- MIC (Enterococcus faecium): 0.5 µg/mL (≈ 1.28 µM)
- MIC (Staphylococcus aureus [12]): 0.5 µg/mL (≈ 1.28 µM)
- MIC (Staphylococcus aureus [13]): 0.5 µg/mL (≈ 1.28 µM)
- MIC (Staphylococcus aureus [14]): 0.5 µg/mL (≈ 1.28 µM)
- Activity (Vero): Non-Toxic
- Activity (Staphylococcus aureus [4]): Active
- MIC (Streptococcus pyogenes [15]): 0.5 µg/mL (≈ 1.28 µM)
- Activity (Staphylococcus aureus [5]): Active
- MIC (Streptococcus pneumoniae [16]): 0.5 µg/mL (≈ 1.28 µM)
- MIC [17]: 0.5 µg/mL (≈ 1.28 µM)
- MIC (Staphylococcus aureus [18]): 0.5 µg/mL (≈ 1.28 µM)
- MIC (Streptococcus pyogenes [19]): 0.5 µg/mL (≈ 1.28 µM)
- Activity (Staphylococcus aureus [6]): Active
- MIC (Staphylococcus aureus [20]): 0.5 µg/mL (≈ 1.28 µM)
- MIC (Staphylococcus aureus [21]): 0.5 µg/mL (≈ 1.28 µM)
- MIC (Staphylococcus aureus [22]): 0.5 µg/mL (≈ 1.28 µM)
- MIC (Staphylococcus aureus [23]): 0.5 µg/mL (≈ 1.28 µM)
- Activity (Staphylococcus aureus [7]): Active
- MIC (Enterococcus faecalis): 0.5 µg/mL (≈ 1.28 µM)
- MIC (Staphylococcus aureus [24]): 0.5 µg/mL (≈ 1.28 µM)
- Activity (Staphylococcus aureus [8]): Active
- Activity (Staphylococcus aureus [9]): Active
- Activity (Staphylococcus aureus [10]): Active
- MIC (Listeria monocytogenes): 0.5 µg/mL (≈ 1.28 µM)
- MIC (Streptococcus pneumoniae [25]): 0.5 µg/mL (≈ 1.28 µM)
- MIC (Streptococcus mutans): 0.5 µg/mL (≈ 1.28 µM)
- MIC (Staphylococcus aureus [26]): 0.5 µg/mL (≈ 1.28 µM)
- Activity (Staphylococcus aureus [11]): Active
- MIC (Staphylococcus aureus [27]; read-out: MIC): 0.5 µg/mL (≈ 1.28 µM)

Compound: C/C(=N\NC(=N)N)c1ccc(NC(=O)Nc2ccc(C#CC3CC3)cc2)cc1
- MIC (Clostridioides difficile): ≥ 64 µg/mL
- MIC (Escherichia coli): ≥ 64 µg/mL
- MIC (Staphylococcus aureus [27]): ≥ 64 µg/mL
